Reference: ChEMBL document CHEMBL4732214, “Highly Selective Y Receptor Antagonist Binds in an Allosteric Binding Pocket” (J Med Chem, 2021)
Calls of active or inactive are those of the source. The rule behind the calls is not given here.

What was measured:
[1] = biological target: T1, Neuropeptide Y receptor type 1 (Mus musculus) (UniProt Q04573); assay: Allosteric antagonist activity at NPY1R in mouse descending colon mucosa assessed as reduction in PYY-induced ion transport at 30 uM by electrophysiology
T1 sequence (whole entry): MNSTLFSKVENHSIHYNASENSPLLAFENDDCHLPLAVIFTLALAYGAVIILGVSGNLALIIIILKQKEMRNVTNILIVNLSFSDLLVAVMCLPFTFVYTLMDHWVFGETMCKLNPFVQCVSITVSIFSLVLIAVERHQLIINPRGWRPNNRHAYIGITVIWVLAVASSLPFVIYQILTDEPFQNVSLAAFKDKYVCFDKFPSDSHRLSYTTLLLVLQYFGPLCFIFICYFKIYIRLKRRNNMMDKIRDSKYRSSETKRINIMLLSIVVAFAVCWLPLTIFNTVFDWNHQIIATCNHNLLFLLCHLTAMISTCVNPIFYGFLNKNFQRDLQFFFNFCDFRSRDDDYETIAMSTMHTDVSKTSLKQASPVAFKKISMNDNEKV

[2] = biological target: T2, Neuropeptide Y receptor type 2 (Mus musculus) (UniProt P97295); assay: Allosteric antagonist activity at NPY2R in mouse descending colon mucosa assessed as reduction in PYY-induced ion transport at 0.3 to 30 uM by electrophysiology; details: dose 0.3-30 µM
T2 sequence (whole entry): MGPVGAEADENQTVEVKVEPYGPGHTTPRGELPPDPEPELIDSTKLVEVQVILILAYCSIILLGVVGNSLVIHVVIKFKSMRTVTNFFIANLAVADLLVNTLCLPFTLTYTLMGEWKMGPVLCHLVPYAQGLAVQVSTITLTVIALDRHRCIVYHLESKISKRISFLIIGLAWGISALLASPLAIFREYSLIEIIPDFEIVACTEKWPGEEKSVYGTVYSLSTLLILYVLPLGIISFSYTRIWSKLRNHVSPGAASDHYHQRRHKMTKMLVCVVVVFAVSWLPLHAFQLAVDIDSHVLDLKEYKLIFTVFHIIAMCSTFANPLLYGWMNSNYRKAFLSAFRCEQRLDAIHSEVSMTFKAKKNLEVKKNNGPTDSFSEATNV

[3] = biological target: T1, Neuropeptide Y receptor type 1 (Mus musculus); assay: Allosteric antagonist activity at NPY1R in mouse descending colon mucosa assessed as reduction in PYY-induced ion transport at 0.3 to 30 uM by electrophysiology; details: dose 0.3-30 µM
[4] = biological target: T3, Neuropeptide Y receptor type 4 (Homo sapiens, UniProt P50391); assay: Allosteric antagonist activity at […]-tagged human NPY4R expressed in COS7 cells co-expressing Gqi5-alpha assessed as inhibition of PP-induced Ca2+ flux by Fluo-2 AM dye based fluorescent assay relative to control; format: functional, cell-based
[5] = biological target: T2, Neuropeptide Y receptor type 2 (Mus musculus); assay: Allosteric antagonist activity at NPY2R in mouse descending colon mucosa assessed as reduction in PYY-induced ion transport at 30 uM by electrophysiology
[6] = biological target: T3, Neuropeptide Y receptor type 4; assay: Allosteric antagonist activity at human NPY4R expressed in HEK293 cells assessed as reduction in rate of PP-induced arrestin-3 recruitment at 30 uM measured after 30 mins by BRET assay; format: cell-based; details: filed as allosteric antagonist
In short: (§1)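 BRET in HEK293 cells transiently expressing Y4R-Rluc8 and venus-arr3. Pretreated with 30 μM compound or DMSO, then read continuously for 30 min after 100 nM PP. Fluorescence/luminescence ratio, unstimulated control subtracted to give netBRET. Rate constant k from a one-phase association fit. N ≥ 4, unpaired t-test.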

[7] = biological target: T4, Neuropeptide Y receptor type 5 (Homo sapiens) (UniProt Q15761); assay: Allosteric antagonist activity at […]-tagged human NPY5R expressed in COS7 cells co-expressing Gqi5-alpha assessed as inhibition of NPY-induced Ca2+ flux at 30 uM by Fluo-2 AM dye based fluorescent assay; format: functional, cell-based
T4 sequence (whole entry): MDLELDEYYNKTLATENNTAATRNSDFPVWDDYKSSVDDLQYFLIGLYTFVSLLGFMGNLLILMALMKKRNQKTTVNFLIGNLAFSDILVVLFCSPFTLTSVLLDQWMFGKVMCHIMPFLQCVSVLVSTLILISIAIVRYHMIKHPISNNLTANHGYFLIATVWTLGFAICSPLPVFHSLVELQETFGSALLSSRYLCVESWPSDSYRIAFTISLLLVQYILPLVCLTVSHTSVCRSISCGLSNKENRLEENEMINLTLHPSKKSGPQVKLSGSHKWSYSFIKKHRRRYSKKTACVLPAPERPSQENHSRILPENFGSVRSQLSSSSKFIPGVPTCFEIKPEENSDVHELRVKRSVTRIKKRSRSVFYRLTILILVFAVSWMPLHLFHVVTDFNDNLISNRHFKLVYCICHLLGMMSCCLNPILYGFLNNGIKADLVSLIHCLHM
In short: (§2)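 Stable COS7 lines expressing Y1R-, Y2R- or Y5R-eYFP plus chimeric Δ6Gαqi4myr, loaded with 2.4 μM Fluo2-AM in HBSS/20 mM HEPES/2.5 mM probenecid pH 7.4. After 20 s baseline, DMSO or 30 μM compound added, NPY added 110 s later, 140 s run. Read at ex 485/em 525 nm. Signal taken as x-fold over basal, normalized to 1 μM NPY maximum. N ≥ 3.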

[8] = biological target: T3, Neuropeptide Y receptor type 4; assay: Displacement of [125I]-PP from human NPY4R expressed in HEK293 cell membranes assessed as remaining radioligand binding incubated for 5 hrs using 60 pM [125I]-PP by microBeta scintillation counting assay; details: Cell membrane, filed as allosteric antagonist
In short: (§3)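 Membranes from stable HEK293 Y4R-eYFP cells, 0.3 μg in HEPES buffer (25 mM HEPES, […], 1 mM MgCl2, Pefabloc, pH 7.4) with DMSO or compound. Incubated with 60 or 180 pM human ¹²⁵I-PP for 5 h at room temperature. Nonspecific binding set with 1 μM PP. Bound ligand collected on PEI-soaked GF/C filters and counted by scintillation.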

[9] = biological target: T3, Neuropeptide Y receptor type 4; assay: Displacement of [125I]-PP from human NPY4R expressed in HEK293 cell membranes assessed as remaining radioligand binding incubated for 5 hrs using 180 pM [125I]-PP by microBeta scintillation counting assay; details: Cell membrane
In short: as §3

COS7 [10] = assay: Allosteric antagonist activity at human NPY4R chimera containing NPY1R transmembrane helix 2 expressed in COS7 cells co-expressing Gqi5-alpha assessed as inhibition of PP-induced Ca2+ flux at 15 uM by Fluo-2 AM dye based fluorescent assay; format: cell-based
In short: (§4)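 Y4R/Y1R chimeras carrying Y1R TM1, TM2 or ECL2 segments, C-terminal eYFP, transiently cotransfected with Δ6Gαqi4myr in COS7 cells. Fluo2-AM Ca²⁺ flux. 15 μM antagonist or DMSO added, followed by PP. Reduction in PP response given relative to DMSO control, normalized to 1 μM PP.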

[11] = biological target: T5, Neuropeptide Y receptor type 1 (Homo sapiens) (UniProt P25929); assay: Allosteric antagonist activity at […]-tagged human NPY1R expressed in COS7 cells co-expressing Gqi5-alpha assessed as inhibition of NPY-induced Ca2+ flux at 30 uM by Fluo-2 AM dye based fluorescent assay; format: functional, cell-based
T5 sequence (whole entry): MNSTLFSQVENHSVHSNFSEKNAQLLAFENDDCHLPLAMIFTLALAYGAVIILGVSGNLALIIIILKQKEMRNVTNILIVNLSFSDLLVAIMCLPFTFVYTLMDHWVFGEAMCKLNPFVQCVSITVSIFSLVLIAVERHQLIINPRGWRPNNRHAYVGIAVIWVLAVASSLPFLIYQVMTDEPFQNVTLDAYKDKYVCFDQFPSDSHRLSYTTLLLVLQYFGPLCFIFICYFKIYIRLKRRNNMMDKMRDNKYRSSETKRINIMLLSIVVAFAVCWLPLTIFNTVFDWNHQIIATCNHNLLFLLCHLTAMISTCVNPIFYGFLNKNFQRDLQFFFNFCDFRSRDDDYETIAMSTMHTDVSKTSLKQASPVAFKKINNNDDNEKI
In short: as §2

[12] = biological target: T3, Neuropeptide Y receptor type 4; assay: Inhibition of 100 nM PP-induced receptor internalization of eYFP-tagged human NPY4R expressed in HEK293 cells at 30 uM after 30 mins by fluorescence microscopy; format: cell-based; details: filed as allosteric antagonist
In short: (§5)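 HEK293 cells stably expressing Y4R-eYFP, nuclei stained with Hoechst. Cells given 30 μM compound or DMSO in OptiMEM, then 10 or 100 nM PP (or medium) for 30 min at 37 °C. eYFP imaged at a fixed 400 ms exposure. Cell-surface fluorescence quantified as pixel intensity, normalized to unstimulated DMSO control.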

COS7 [13] = assay: Allosteric antagonist activity at human NPY4R chimera containing NPY1R transmembrane helix 1 expressed in COS7 cells co-expressing Gqi5-alpha assessed as inhibition of PP-induced Ca2+ flux at 15 uM by Fluo-2 AM dye based fluorescent assay; format: cell-based
In short: as §4

[14] = biological target: T3, Neuropeptide Y receptor type 4; assay: Displacement of [125I]-PP from human NPY4R expressed in HEK293 cell membranes incubated for 5 hrs by microBeta scintillation counting assay; details: Cell membrane, filed as allosteric antagonist
In short: as §3

COS7 [15] = assay: Allosteric antagonist activity at human NPY4R chimera containing NPY1R extracellular loop 2 expressed in COS7 cells co-expressing Gqi5-alpha assessed as inhibition of PP-induced Ca2+ flux at 15 uM by Fluo-2 AM dye based fluorescent assay; format: cell-based
In short: as §4

[16] = biological target: T3, Neuropeptide Y receptor type 4; assay: Allosteric antagonist activity at human NPY4R expressed in HEK293 cells assessed as reduction in PP-induced arrestin-3 recruitment at 30 uM measured after 30 mins by BRET assay; format: cell-based; details: filed as allosteric antagonist
In short: as §1

[17] = biological target: T3, Neuropeptide Y receptor type 4; assay: Inhibition of receptor internalization of eYFP-tagged human NPY4R expressed in HEK293 cells at 30 uM after 30 mins by fluorescence microscopy; format: cell-based
In short: as §5

[18] = biological target: T6, Neuropeptide Y receptor type 2 (Homo sapiens) (UniProt P49146); assay: Allosteric antagonist activity at […]-tagged human NPY2R expressed in COS7 cells co-expressing Gqi5-alpha assessed as inhibition of NPY-induced Ca2+ flux at 30 uM by Fluo-2 AM dye based fluorescent assay; format: functional, cell-based
T6 sequence (whole entry): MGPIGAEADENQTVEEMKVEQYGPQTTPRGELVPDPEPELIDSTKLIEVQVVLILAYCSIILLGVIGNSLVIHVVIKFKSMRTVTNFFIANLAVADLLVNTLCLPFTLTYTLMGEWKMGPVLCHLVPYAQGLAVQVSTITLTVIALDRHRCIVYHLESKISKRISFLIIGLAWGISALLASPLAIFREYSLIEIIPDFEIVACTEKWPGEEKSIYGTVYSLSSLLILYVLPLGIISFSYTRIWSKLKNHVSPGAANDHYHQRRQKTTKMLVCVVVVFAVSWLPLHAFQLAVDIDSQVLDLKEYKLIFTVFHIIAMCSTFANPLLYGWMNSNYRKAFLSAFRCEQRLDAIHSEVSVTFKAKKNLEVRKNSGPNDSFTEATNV
In short: as §2

[19] = biological target: T3, Neuropeptide Y receptor type 4; assay: Inhibition of 10 nM PP-induced receptor internalization of eYFP-tagged human NPY4R expressed in HEK293 cells at 30 uM after 30 mins by fluorescence microscopy; format: cell-based; details: filed as allosteric antagonist
In short: as §5

T3 sequence (P50391 whole entry): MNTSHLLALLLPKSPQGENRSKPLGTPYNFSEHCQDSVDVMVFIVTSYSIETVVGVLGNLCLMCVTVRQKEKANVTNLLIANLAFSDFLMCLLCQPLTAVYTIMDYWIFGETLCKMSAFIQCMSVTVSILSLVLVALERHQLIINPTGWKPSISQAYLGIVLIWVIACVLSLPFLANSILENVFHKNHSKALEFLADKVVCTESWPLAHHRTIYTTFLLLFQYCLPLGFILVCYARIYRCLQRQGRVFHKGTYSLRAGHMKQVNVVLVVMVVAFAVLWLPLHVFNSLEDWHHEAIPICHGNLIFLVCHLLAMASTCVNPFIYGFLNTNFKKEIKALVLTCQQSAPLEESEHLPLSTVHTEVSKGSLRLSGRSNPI

For CS(=O)(=O)N1CCCC[C@@H]1C(=O)Nc1nc2cc3c(cc2s1)OCCO3, the inhibition [1] was “inactive”, the inhibition [2] was “inactive” and the inhibition [3] was “inactive”. The pIC50 [4] was “inactive”, the IC50 ([4]; cos7) was “Not Active” and the inhibition [5] was “inactive”.

In the case of CS(=O)(=O)N1CCCCC1C(=O)Nc1nc2cc3c(cc2s1)OCCO3 (racemic), the inhibition [6] is reported as “Active”, the inhibition [7] is reported as “inactive” and the Activity [8] is reported as 15%. For the same compound, the inhibition [9] was “inactive”, the inhibition (COS7 [10]) was “inactive” and the inhibition [11] was “inactive”. For the same compound, the IC50 ([4]; read-out: IC50) was 4 µM, the inhibition [12] was “Active” and the inhibition (COS7 [13]) was “inactive”. The inhibition [14] was “Dose-dependent effect”, the inhibition (COS7 [15]) was “inactive” and the inhibition [16] was “Active”. For the same compound, the inhibition [17] was “inactive”, the inhibition [18] was “inactive” and the inhibition [19] was “Active”.
